Values after ≈ are worked out from the molar mass of the structure shown.
What was measured:
Candida albicans [1] = assay: Antifungal activity against Candida albicans NR-29448 after 44 hrs by broth dilution assay; assay type: functional; conditions: NR-29448, 44 h
Summary of the method: (§1)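 Yeast broth microdilution per CLSI M27-A3, in RPMI-1640. Incubation is at 37 °C for at least 44 h. MIC is the lowest concentration with no visible growth, read by eye.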

Candida albicans [2] = assay: Fungicidal activity against Candida albicans NR-29448 after 18 hrs; assay type: functional; conditions: NR-29448, 18 h, read-out: MFC99.9
Summary of the method: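 Starting from the MIC plate, 5 μL aliquots are taken from wells with no growth and spotted onto YPD agar. After 18 h at 37 °C, MFC is recorded as the concentration giving a >99.9% decrease in CFU.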

Nakaseomyces glabratus [3] = assay: Antifungal activity against Candida glabrata ATCC 66032 after 44 hrs by broth dilution assay; assay type: functional; conditions: ATCC 66032, 44 h; summary of the method: as §1
HRT-18 cell line [4] = assay: Cytotoxicity against human HRT18 cells assessed as cell viability at 256 uM after 2 hrs by MTS assay; assay type: cell-based; conditions: hrt-18, 2 h
Summary of the method: (§2)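 HRT-18 cells are grown in RPMI-1640 with 10% fetal horse serum at 37 °C, 5% CO2. Compounds are added in triplicate for 2 h, with DMSO-matched vehicle controls. MTS is then added for 4 h and absorbance read at 490 nm. Viability is given as % of DMSO control, mean ± SD. Two-way ANOVA with Dunnett's test.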

Pichia kudriavzevii [5] = assay: Antifungal activity against Candida krusei ATCC 34135 after 44 hrs by broth dilution assay; assay type: functional; conditions: ATCC 34135, 44 h; summary of the method: as §1
[6] = tested on: Cryptococcus gattii species complex; assay: Antifungal activity against Cryptococcus gattii NR-43208 after 68 hrs by broth dilution assay; assay type: functional, Cryptococcus bacillisporus; conditions: NR-43208, 68 h
Summary of the method: (§3)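 Cryptococcus MIC follows CLSI M27-A3 broth dilution in RPMI-1640. Incubation is at 37 °C for 68 h, and the MIC is read by visual inspection.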

HRT-18 cell line [7] = assay: Cytotoxicity against human HRT18 cells assessed as cell viability at 128 uM after 2 hrs by MTS assay; assay type: cell-based; conditions: hrt-18, 2 h; summary of the method: as §2
Candida albicans [8] = assay: Antifungal activity against Candida albicans ATCC 27365 after 44 hrs by broth dilution assay; assay type: functional; conditions: ATCC 27365, 44 h; summary of the method: as §1
[9] = tested on: Cryptococcus gattii species complex; assay: Antifungal activity against Cryptococcus gattii NR-43209 after 68 hrs by broth dilution assay; assay type: functional, Cryptococcus bacillisporus; conditions: NR-43209, 68 h; summary of the method: as §3
Candida albicans [10] = assay: Antifungal activity against Candida albicans ATCC 64124 after 44 hrs by broth dilution assay; assay type: functional; conditions: ATCC 64124, 44 h; summary of the method: as §1
Candida albicans [11] = assay: Antifungal activity against Candida albicans NR-29446 after 44 hrs by broth dilution assay; assay type: functional; conditions: NR-29446, 44 h; summary of the method: as §1
Aspergillus fumigatus [12] = assay: Antifungal activity against Aspergillus fumigatus NR-35302 after 44 hrs by broth dilution assay; conditions: NR-35302, 44 h
Aspergillus niger [13] = assay: Antifungal activity against Aspergillus niger ATCC 6275 after 44 hrs by broth dilution assay; conditions: ATCC 6275, 44 h
Candida tropicalis [14] = assay: Antifungal activity against Candida tropicalis ATCC 13803 after 44 hrs by broth dilution assay; assay type: functional; conditions: ATCC 13803, 44 h; summary of the method: as §1
Candida albicans [15] = assay: Antifungal activity against Candida albicans NR-29368 after 44 hrs by broth dilution assay; assay type: functional; conditions: NR-29368, 44 h; summary of the method: as §1
Candida albicans [16] = assay: Antifungal activity against Candida albicans ATCC MYA 573 after 44 hrs by broth dilution assay; assay type: functional; conditions: ATCC MYA 573, 44 h; summary of the method: as §1
Pichia kudriavzevii [17] = assay: Antifungal activity against Candida krusei ATCC 14243 after 44 hrs by broth dilution assay; assay type: functional; conditions: ATCC 14243, 44 h; summary of the method: as §1
Nakaseomyces glabratus [18] = assay: Antifungal activity against Candida glabrata ATCC MYA-2950 after 44 hrs by broth dilution assay; assay type: functional; conditions: ATCC MYA-2950, 44 h; summary of the method: as §1
Candida albicans [19] = assay: Antifungal activity against Candida albicans ATCC 29351 after 44 hrs by broth dilution assay; assay type: functional; conditions: ATCC 29351, 44 h; summary of the method: as §1
Aspergillus brasiliensis = assay: Antifungal activity against Aspergillus brasiliensis ATCC 16404 after 44 hrs by broth dilution assay; conditions: ATCC 16404, 44 h
Candida parapsilosis = assay: Antifungal activity against Candida parapsilosis ATCC 22019 after 44 hrs by broth dilution assay; assay type: functional; conditions: Lodderomyces parapsilosis, ATCC 22019, 44 h; summary of the method: as §1
Aspergillus fumigatus [20] = assay: Antifungal activity against Aspergillus fumigatus NR-35301 after 44 hrs by broth dilution assay; conditions: NR-35301, 44 h
Aspergillus niger [21] = assay: Antifungal activity against Aspergillus niger ATCC 16888 after 44 hrs by broth dilution assay; conditions: ATCC 16888, 44 h
Cryptococcus neoformans = assay: Antifungal activity against Cryptococcus neoformans NR-41292 after 68 hrs by broth dilution assay; assay type: functional; conditions: NR-41292, 68 h; summary of the method: as §3
Candida tropicalis [22] = assay: Antifungal activity against Candida tropicalis ATCC 1369 after 44 hrs by broth dilution assay; assay type: functional; conditions: ATCC 1369, 44 h; summary of the method: as §1

CC/C(=C\c1ccccc1)c1ccccc1
MIC (Candida albicans [1]): > 64 µM | MFC (Candida albicans [2]): > 64 µM

N#Cc1ccccc1/C=C/c1ccccc1
MIC (Candida albicans [1]): > 64 µM | MFC (Candida albicans [2]): > 64 µM

Nc1ccccc1/C=C/c1ccccc1
MIC (Candida albicans [1]): 64 µM (≈ 12.5 µg/mL)

N#Cc1ccc(/C=C/c2ccccc2)cc1
MIC (Nakaseomyces glabratus [3]): 8 µM (≈ 1.64 µg/mL) | Activity (HRT-18 cell line [4]): Non-Toxic | MIC (Candida albicans [1]): 2 µM (≈ 0.411 µg/mL) | MIC (Pichia kudriavzevii [5]): 16 µM (≈ 3.28 µg/mL) | MIC [6]: ≤ 0.5 µM | Activity (HRT-18 cell line [7]): Non-Toxic | MIC (Candida albicans [8]): 1 µM (≈ 0.205 µg/mL) | MIC [9]: ≤ 0.5 µM | MIC (Candida albicans [10]): 2 µM (≈ 0.411 µg/mL) | MIC (Candida albicans [11]): 1 µM (≈ 0.205 µg/mL) | MIC (Aspergillus fumigatus [12]): 32 µM (≈ 6.57 µg/mL) | MIC (Aspergillus niger [13]): > 64 µM | MIC (Candida tropicalis [14]): 4 µM (≈ 0.821 µg/mL) | MIC (Candida albicans [15]): 2 µM (≈ 0.411 µg/mL) | MIC (Candida albicans [16]): 1 µM (≈ 0.205 µg/mL) | MIC (Pichia kudriavzevii [17]): 32 µM (≈ 6.57 µg/mL) | MIC (Nakaseomyces glabratus [18]): 8 µM (≈ 1.64 µg/mL) | MIC (Candida albicans [19]): 1 µM (≈ 0.205 µg/mL) | MIC (Aspergillus brasiliensis): > 64 µM | MIC (Candida parapsilosis): 2 µM (≈ 0.411 µg/mL) | MIC (Aspergillus fumigatus [20]): 64 µM (≈ 13.1 µg/mL) | MIC (Aspergillus niger [21]): > 64 µM | MIC (Cryptococcus neoformans): ≤ 0.5 µM | MFC (Candida albicans [2]): > 64 µM | MIC (Candida tropicalis [22]): 16 µM (≈ 3.28 µg/mL)

CC/C(=C\c1ccccc1C#N)c1ccc(OC)cc1
MIC (Candida albicans [1]): > 64 µM | MFC (Candida albicans [2]): > 64 µM

COc1cccc(/C=C/c2ccccc2C#N)c1
MIC (Candida albicans [1]): 16 µM (≈ 3.76 µg/mL)

N#Cc1ccccc1/C=C/c1ccc([N+](=O)[O-])cc1
MIC (Candida albicans [1]): 8 µM (≈ 2 µg/mL) | MFC (Candida albicans [2]): 64 µM (≈ 16 µg/mL)

CCCCc1ccc(/C=C/c2ccccc2C#N)cc1
MIC (Candida albicans [1]): 8 µM (≈ 2.09 µg/mL) | MFC (Candida albicans [2]): 64 µM (≈ 16.7 µg/mL)

N#Cc1cccc(/C=C/c2ccccc2)c1
MIC (Candida albicans [1]): 4 µM (≈ 0.821 µg/mL) | MFC (Candida albicans [2]): 32 µM (≈ 6.57 µg/mL)

N#Cc1ccccc1C=C1CCCCC1
MIC (Candida albicans [1]): 4 µM (≈ 0.789 µg/mL) | MFC (Candida albicans [2]): > 64 µM

COc1ccc(/C=C/c2ccccc2C#N)cc1
MIC (Candida albicans [1]): 1 µM (≈ 0.235 µg/mL) | MFC (Candida albicans [2]): > 64 µM

C/C(=C\c1ccccc1C#N)c1ccccc1
MIC (Candida albicans [1]): 8 µM (≈ 1.75 µg/mL) | MFC (Candida albicans [2]): > 64 µM

N#Cc1ccccc1/C=C/c1ccc(F)cc1
MIC (Candida albicans [1]): 64 µM (≈ 14.3 µg/mL)

N#Cc1ccccc1-c1ccccc1
MIC (Candida albicans [1]): 0.5 µM (≈ 0.0896 µg/mL) | MFC (Candida albicans [2]): > 64 µM

OC(Cn1cncn1)(Cn1cncn1)c1ccc(F)cc1F [FLUCONAZOLE]
MIC (Nakaseomyces glabratus [3]): > 64 µM | MIC (Candida albicans [1]): 0.5 µM (≈ 0.153 µg/mL) | MIC (Pichia kudriavzevii [5]): 64 µM (≈ 19.6 µg/mL) | MIC [6]: 8 µM (≈ 2.45 µg/mL) | MIC (Candida albicans [8]): 1 µM (≈ 0.306 µg/mL) | MIC [9]: 8 µM (≈ 2.45 µg/mL) | MIC (Candida albicans [10]): > 64 µM | MIC (Candida albicans [11]): > 64 µM | MIC (Aspergillus fumigatus [12]): > 64 µM | MIC (Aspergillus niger [13]): > 64 µM | MIC (Candida tropicalis [14]): > 64 µM | MIC (Candida albicans [15]): > 64 µM | MIC (Candida albicans [16]): > 64 µM | MIC (Pichia kudriavzevii [17]): 64 µM (≈ 19.6 µg/mL) | MIC (Nakaseomyces glabratus [18]): > 64 µM | MIC (Candida albicans [19]): ≤ 0.5 µM | MIC (Aspergillus brasiliensis): > 64 µM | MIC (Aspergillus fumigatus [20]): > 64 µM | MIC (Aspergillus niger [21]): > 64 µM | MIC (Cryptococcus neoformans): 8 µM (≈ 2.45 µg/mL) | MFC (Candida albicans [2]): > 64 µM | MIC (Candida tropicalis [22]): > 64 µM

Reference: ChEMBL document CHEMBL4020705, “Investigation of aryl isonitrile compounds with potent, broad-spectrum antifungal activity” (Bioorg Med Chem, 2017)
